These results are taken from ChEMBL document CHEMBL1240399.

Substrate in data set [1]: CC(C)(O/N=C(\C(=O)N[C@@H]1C(=O)N2C(C(=O)[O-])=C(C[n+]3ccccc3)CS[C@H]12)c1csc(N)n1)C(=O)O
Description: (§1) Activity of Pseudomonas aeruginosa GES-13 beta lactamase assessed as hydrolysis by spectrometry. In a few lines: (§2)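 GES-13 expressed in E. coli(pB-ges13), released by sonication in 20 mM Tris pH 8.0, purified by Q-Sepharose (0–1 M NaCl gradient) then S-Sepharose after dialysis against 20 mM MES pH 6.0 (eluted 400–500 mM NaCl); >95% pure by SDS-PAGE. Hydrolysis of penicillin G, nitrocefin, cephalothin, cefotaxime, ceftazidime, aztreonam and imipenem followed spectrophotometrically; kinetic parameters derived.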

Substrate in data set [2]: CC1(C)S[C@@H]2[C@H](NC(=O)Cc3ccccc3)C(=O)N2[C@H]1C(=O)O
Described as §1. In a few lines: as §2

Substrate in data set [3]: CO/N=C(\C(=O)N[C@@H]1C(=O)N2C(C(=O)O)=C(COC(C)=O)CS[C@H]12)c1csc(N)n1
Described as §1. In a few lines:
as §2

Substrate in data set [4]: C[C@@H](O)[C@H]1C(=O)N2C(C(=O)O)=C(SCCNC=N)C[C@H]12
The data set is described as §1. In a few lines:
as §2

Substrate in data set [5]: C[C@H]1[C@H](NC(=O)/C(=N\OC(C)(C)C(=O)O)c2csc(N)n2)C(=O)N1S(=O)(=O)O
Described as §1. In a few lines: as §2

Substrate in data set [6]: O=C(Cc1cccs1)N[C@@H]1C(=O)N2C(C(=O)O)=C(/C=C/c3ccc([N+](=O)[O-])cc3[N+](=O)[O-])CS[C@H]12
The description is as §1. In a few lines:
as §2

Substrate in data set [7]: CC(=O)OCC1=C(C(=O)O)N2C(=O)[C@@H](NC(=O)Cc3cccs3)[C@H]2SC1
The data set is described as follows: (§3) Ratio of Kcat/Km for Pseudomonas aeruginosa GES-13 beta lactamase assessed as hydrolysis by spectrometry. In a few lines:
as §2

Substrate in data set [8]: CC(C)(O/N=C(\C(=O)N[C@@H]1C(=O)N2C(C(=O)[O-])=C(C[n+]3ccccc3)CS[C@H]12)c1csc(N)n1)C(=O)O
The description is as §3. In a few lines: as §2

Substrate in data set [9]: CC1(C)S[C@@H]2[C@H](NC(=O)Cc3ccccc3)C(=O)N2[C@H]1C(=O)O
The data set is described as §3. In a few lines: as §2

Substrate in data set [10]: CO/N=C(\C(=O)N[C@@H]1C(=O)N2C(C(=O)O)=C(COC(C)=O)CS[C@H]12)c1csc(N)n1
Described as §3. In a few lines: as §2

Substrate in data set [11]: C[C@H]1[C@H](NC(=O)/C(=N\OC(C)(C)C(=O)O)c2csc(N)n2)C(=O)N1S(=O)(=O)O
Described as §3. In a few lines:
as §2

Substrate in data set [12]: O=C(Cc1cccs1)N[C@@H]1C(=O)N2C(C(=O)O)=C(/C=C/c3ccc([N+](=O)[O-])cc3[N+](=O)[O-])CS[C@H]12
Described as §3. In a few lines:
as §2

B1: Beta-lactamase GES-13 (Pseudomonas aeruginosa), D1MIX9 (protein)
chain: MRFIHALLLAGIAHSAYASEKLTFKTDLEKLEREKAAQIGVAIVDPQGEIVAGHRMAQRFAMCSTFKFPLAALVFERIDSGTERGDRKLSYGPDMIVKWSPATERFLASGHMTVLEAAQAAVQLSDNGATNLLLREIGGPAAMTQYFRKIGDSVSRLDRKEPEMNDNTPGDLRDTTTPIAMARTVAKVLYGGALTSTSTHTIERWLIGNQTGDATLRAGFPKDWVVGEKTGTCANGGRNDIGFFKAQERDYAVAVYTTAPKLSAVERDELVASVGQVITQLILSTDK
With B1, the Km (usually the concentration of substrate that gives half-maximal velocity) was 229 µM in data set [1]; 139 µM in [2]; 63 µM in data set [3]; 405 µM in data set [5]; 197 µM in [6]. Further, the kcat (usually the number of substrate molecules converted per active site and unit of time at saturation) is 30.4 s⁻¹ in data set [1]; 13.5 s⁻¹ in [2]; 69 s⁻¹ in [3]; below 0.01 s⁻¹ in [4]; 35.6 s⁻¹ in data set [5]; 29.3 s⁻¹ in [6]. Also, the catalytic efficiency (kcat/Km) (as a rule, the second-order rate constant that governs catalysis at low substrate concentration) in [7] stood at 100000 M⁻¹ s⁻¹; in data set [8], 130000 M⁻¹ s⁻¹; in data set [9] it was 100000 M⁻¹ s⁻¹; in data set [10], 1.09e+06 M⁻¹ s⁻¹; in data set [11] it was 90000 M⁻¹ s⁻¹; in [12], 150000 M⁻¹ s⁻¹.
